According to ChEMBL document CHEMBL1143304, “Isolation, structure and biological activity of phomafungin, a cyclic lipodepsipeptide from a widespread tropical Phoma sp” (Bioorg Med Chem, 2009):
Values after ≈ are worked out from the molar mass of the structure shown. Active and inactive are the calls of the source. No cut-off for these calls is given here. Where a SMILES comes first, the peptide text is derived from it. [ ]: non-standard residue; d: D form. The star is where a group is joined. X1 = CCCCCCCCCCCCC(C)C(O)CC(=O)*; hSer = N[C@@H](CCO)C(=O)O

Columns and labels:
[1] = system: Nakaseomyces glabratus; assay: Antimicrobial activity against Candida glabrata MY1381 […] by broth macrodilution method; assay type: functional; settings: for MIC: read-out: MIC100
[2] = system: Candida albicans; assay: Antimicrobial activity against Candida albicans MY1055 after 24 hrs by broth macrodilution method; assay type: functional; settings: for MIC: read-out: MIC100
Procedure, shortened: (§1)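 Broth MIC: inoculum 10^5 CFU/ml, incubated at 37 °C with 2-fold serial dilutions of compound in growth medium. MIC was the lowest concentration preventing visible growth.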

[3] = system: Candida albicans; assay: Antimicrobial activity against Candida albicans MY1055 after 24 hrs in presence of 50% mouse serum by broth macrodilution method; assay type: functional; settings: MY1055, 24 h; for MIC: read-out: MIC100
[4] = system: Candida parapsilosis; assay: Antimicrobial activity against Candida parapsilosis ATCC 22019 […] by broth macrodilution method; assay type: functional; settings: Lodderomyces parapsilosis, read-out: MIC100
[5] = system: Clavispora lusitaniae; assay: Antimicrobial activity against Candida lusitaniae MY1396 after 24 hrs by broth macrodilution method; assay type: functional; settings: for MIC: read-out: MIC100; procedure, shortened: as §1
[6] = system: Pichia kudriavzevii; assay: Antimicrobial activity against Candida krusei ATCC 6258 […] by broth macrodilution method; assay type: functional; settings: for MIC: read-out: MIC100
[7] = system: Candida tropicalis; assay: Antimicrobial activity against Candida tropicalis MY1012 after 24 hrs by broth macrodilution method; assay type: functional; settings: for MIC: read-out: MIC100; procedure, shortened: as §1
[8] = system: Aspergillus fumigatus; assay: Antimicrobial activity against Aspergillus fumigatus MF5668 after 48 hrs by broth macrodilution method; assay type: functional; settings: for MIC: read-out: MIC100; procedure, shortened: as §1
[9] = system: Aspergillus fumigatus; assay: Antimicrobial activity against Aspergillus fumigatus MF5668 in presence of 50% human serum after 48 hrs by broth macrodilution method; assay type: functional; settings: for MIC: read-out: MIC100
[10] = system: Trichophyton mentagrophytes; assay: Antimicrobial activity against Trichophyton mentagrophytes MF7004 after 96 hrs by broth macrodilution method; assay type: functional; settings: for MIC: read-out: MIC100
[11] = system: Staphylococcus aureus; assay: Antimicrobial activity against Staphylococcus aureus MB2865 […] by broth macrodilution method; assay type: functional; settings: read-out: MIC100
[12] = system: Mus musculus; assay: Toxicity in Candida albicans MY1055 infected DBA/2 mouse assessed as mouse mortality at 12.5 mg/kg, ip administered twice daily for 2 days; assay type: organism-based; set-up: dose 12.5 mg/kg, route intraperitoneal; settings: in vivo, 48 h
Procedure, shortened: (§2)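 DBA/2 mice, five per group, were infected i.v. via lateral tail vein with 2.51 × 10^4 CFU/mouse. Sodium salt in water was given IP twice daily at 50, 25, 12.5, 5 or 2.5 mg/kg. Kidneys were homogenized in saline, serially diluted and plated on SDA (35 °C, 30–48 h). CFU/g were compared with sham-treated mice by paired two-tailed t-test.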

[13] = system: Mus musculus; assay: Toxicity in Candida albicans MY1055 infected DBA/2 mouse assessed as mouse mortality at 25 mg/kg, ip administered twice daily for 2 days; assay type: organism-based; set-up: dose 25 mg/kg, route intraperitoneal; settings: in vivo, 48 h; procedure, shortened: as §2
[14] = system: Mus musculus; assay: Toxicity in Candida albicans MY1055 infected DBA/2 mouse assessed as mouse mortality at 50 mg/kg, ip administered twice daily for 2 days; assay type: organism-based; set-up: dose 50 mg/kg, route intraperitoneal; settings: in vivo, 48 h; procedure, shortened: as §2
[15] = system: Mus musculus; assay: Toxicity in Candida albicans MY1055 infected DBA/2 mouse assessed as mouse mortality at <5 mg/kg, ip administered twice daily for 2 days; assay type: organism-based; settings: in vivo, 48 h; procedure, shortened: as §2
[16] = system: Candida albicans; assay: Antimicrobial activity against Candida albicans MY1055 infected DBA/2 mouse at <5 mg/kg, ip administered twice daily for 2 days; assay type: functional, organism-based; procedure, shortened: as §2
[17] = system: Candida albicans; assay: Antimicrobial activity against Candida albicans MY1055 infected DBA/2 mouse at <5 mg/kg, […] administered twice daily for 2 days; assay type: functional, organism-based
[18] = system: Mus musculus; assay: Dose normalized AUC in Candida albicans MY1055 infected iv dosed DBA/2 mouse; assay type: ADME, organism-based; settings: in vivo
[19] = Clearance in Candida albicans MY1055 infected iv dosed DBA/2 mouse; assay type: ADME, organism-based; settings: in vivo
[20] = Half life in Candida albicans MY1055 infected iv dosed DBA/2 mouse; assay type: ADME, organism-based; settings: in vivo
[21] = Toxicity against human HCT116 cells; assay type: cell-based, HCT-116
[22] = Toxicity against human PC3 cells; assay type: cell-based, PC-3
[23] = Toxicity against human GTL16 cells; assay type: cell-based, GTL 16
[24] = Toxicity against human HEL cells; assay type: cell-based
[25] = system: Candida albicans; assay: Antimicrobial activity against Candida albicans MY1055 infected DBA/2 mouse administered twice daily for 2 days; assay type: functional, organism-based
Procedure, shortened: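 DBA/2 mice (5 per group) were infected i.v. via lateral tail vein with 2.51 × 10^4 CFU per mouse. The sodium salt in water was given IP twice daily at 50, 25, 12.5, 5 or 2.5 mg/kg. Mortality and health were followed for 4 days. Kidney homogenates were plated on SDA (35 °C, 30–48 h). CFU/g kidney was compared with sham-treated controls by paired two-tailed t-test.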

[26] = system: Candida albicans; assay: Antimicrobial activity against Candida albicans MY1055 at 32 ug/mL after 24 hrs by broth macrodilution method; assay type: functional, organism-based

`CCCCCCCCCCCCC(C)C1CC(=O)N[C@@H](C)C(=O)NC(CCO)C(=O)N[C@@H](CCC(=O)O)C(=O)NCC(=O)N[C@@H](CO)C(=O)N[C@H](CC(N)=O)C(=O)N[C@H]([C@H](C)O)C(=O)NC(CCO)C(=O)O1` (some centres undefined) [PHOMAFUNGIN] gave an MIC80 [1] of 4 µg/mL (≈ 3.88 µM), an MIC [1] of 8 µg/mL (≈ 7.77 µM) and an MIC [2] of 4 µg/mL (≈ 3.88 µM). For the same compound, the MIC [3] was > 32 µg/mL, the MIC [4] was 4 µg/mL (≈ 3.88 µM) and the MIC [5] was 4 µg/mL (≈ 3.88 µM). The MIC [6] was 4 µg/mL (≈ 3.88 µM), the MIC [7] was > 32 µg/mL and the MIC [8] was 4 µg/mL (≈ 3.88 µM). The MIC [9] was > 32 µg/mL, the MIC80 [10] was 1 µg/mL (≈ 0.971 µM) and the MIC [10] was 2 µg/mL (≈ 1.94 µM). For the same compound, the MIC [11] was > 32 µg/mL, the Activity [12] was “Toxic” and the Activity [13] was “Toxic”. The Activity [14] was “Toxic”, the Activity [15] was “Non-toxic” and the Activity [16] was “inactive”. For the same compound, the Activity [17] was “inactive”, the AUC [18] was 2.64 µM and the clearance [19] was 6.15 mL/min/kg. The half-life [20] was 1.8 h, the IC50 [21] was 20 µM and the IC50 [22] was 19 µM. The IC50 [23] was 26 µM and the IC50 [24] was 15.5 µM.
For `CCCCCCCCCCCCC(C)C(O)CC(=O)N[C@@H](C)C(=O)N[C@@H](CCO)C(=O)N[C@@H](CCC(=O)O)C(=O)NCC(=O)N[C@@H](CO)C(=O)N[C@@H](CC(N)=O)C(=O)N[C@H](C(=O)N[C@@H](CCO)C(=O)O)[C@@H](C)O` (some centres undefined) (X1-A[hSer]EGSNT[hSer]-OH), the Activity [12] was “Non-toxic”, the Activity [25] was “inactive” and the Activity [26] was “inactive”.
For `CC[C@H](C)C[C@H](C)CCCCCCCCC(=O)N[C@H]1C[C@@H](O)[C@@H](NCCN)NC(=O)[C@@H]2[C@@H](O)CCN2C(=O)[C@H]([C@H](O)CCN)NC(=O)[C@H]([C@H](O)[C@@H](O)c2ccc(O)cc2)NC(=O)[C@@H]2C[C@@H](O)CN2C(=O)[C@H]([C@@H](C)O)NC1=O` [CASPOFUNGIN], the MIC80 [1] was < 0.03 µg/mL, the MIC [1] was 0.125 µg/mL (≈ 0.114 µM) and the MIC80 [2] was < 0.03 µg/mL. For the same compound, the MIC [2] was 0.125 µg/mL (≈ 0.114 µM), the MIC80 [3] was 0.125 µg/mL and the MIC [3] was 0.25 µg/mL. For the same compound, the MIC [4] was 0.5 µg/mL (≈ 0.457 µM), the MIC80 [5] was < 0.03 µg/mL and the MIC [5] was 0.125 µg/mL (≈ 0.114 µM). For the same compound, the MIC80 [6] was 0.25 µg/mL (≈ 0.229 µM), the MIC [6] was 1 µg/mL (≈ 0.915 µM) and the MIC80 [7] was < 0.03 µg/mL. For the same compound, the MIC [7] was 0.125 µg/mL (≈ 0.114 µM), the MIC80 [8] was < 0.03 µg/mL and the MIC [8] was > 32 µg/mL. For the same compound, the MIC80 [9] was 0.06 µg/mL, the MIC [9] was > 32 µg/mL and the MIC80 [10] was 0.03 µg/mL (≈ 0.0274 µM). For the same compound, the MIC [10] was 32 µg/mL (≈ 29.3 µM) and the MIC [11] was 32 µg/mL (≈ 29.3 µM).
